The source made the active and inactive calls. The rule behind the calls is not given here.
Experiments:
Type in all cases: functional
[1] = Antioxidant activity assessed as ABTS radical scavenging activity after 6 mins
[2] = tested on: Radical scavenging activity; assay: Antioxidant activity assessed as DPPH free radical scavenging activity after 30 mins by spectrophotometric analysis
Summary of the method: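 Serial dilutions of compound (100 to 3.125 µg/mL) mixed 1:1 with 0.2 mmol/L DPPH in ethanol; ethanol blank, BHT control. A515 read after 0.5 h at 25 °C; IC50 = concentration giving 50% DPPH scavenging; three replicates, mean ± SD.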

[3] = Antioxidant activity assessed as ferric ion reducing activity using ferric-TPTZ by measuring concentration of compound with antioxidant capacity equivalent to ferrous sulfate at 0.5 mmol/L by FRAP assay
[4] = Antioxidant activity against AAPH-induced DNA breakage in Escherichia coli pBR322 at 100 uM after 1 hr using ethidium bromide staining by agarose gel electrophoresis analysis
Summary of the method: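 Plasmid pBR322 DNA (4 µg/mL final) exposed to AAPH (4 mM final) in phosphate buffer (8.1 mM Na₂HPO₄, 1.9 mM NaH₂PO₄, 10.0 mM EDTA), 25 µL total; samples and Trolox standard added at 100 µM in DMSO; 37 °C, 1 h. Strand breakage resolved on 1% agarose gel in Tris-acetate-EDTA, 60 V, 100 min.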

Liver = assay: Antioxidant activity in KM mouse liver microsomes assessed as inhibition of lipid peroxidation after 60 mins; settings: for inhibition: Microsome; for IC50: 1 h
Summary of the method: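 Liver microsomes from adult male KM mice (8–12 weeks), protein by Bradford, used at 0.67 mg protein/mL with compounds at varying concentrations, 10 mM FeSO₄ and 0.1 mM ascorbic acid in 0.2 M potassium phosphate pH 7.4; 37 °C, 60 min. Stopped with 20% TCA plus 0.67% TBA, heated 100 °C 15 min, centrifuged; MDA-TBA read at 535 nm.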

`Cc1ccc(NCn2nc(-c3ccc4c(c3)OCCO4)oc2=S)cc1` gave an IC50 [1] of 5.7 µM, an IC50 [2] of 25.2 µM and an Activity [3] of 434 µM.

`Fc1cccc(NCn2nc(-c3ccc4c(c3)OCCO4)oc2=S)c1` showed an IC50 [1] of 6.62 µM, an IC50 [2] of 35.6 µM and an Activity [3] of 398 µM.

`S=c1[nH]nc(-c2ccccc2)o1` gave an IC50 [1] of 10.9 µM, an IC50 [2] of 89.8 µM and an Activity [3] of over 1000 µM.

In the case of `Cc1cc(C(C)(C)C)c(O)c(C(C)(C)C)c1` [BUTYLATED HYDROXYTOLUENE], the IC50 [1] is reported as 7.57 µM, the IC50 [2] is reported as 43.8 µM and the Activity [3] is reported as 546 µM.

Work on `S=c1oc(-c2ccc3c(c2)OCCO3)nn1CNc1ccc(Br)cc1` yielded an IC50 [1] of 14.7 µM, an IC50 [2] of 71.3 µM and an Activity [3] of 531 µM.

With `S=c1oc(-c2ccc3c(c2)OCCO3)nn1CNC1CCCCC1` the IC50 [1] was 18.4 µM, the IC50 [2] was 94.4 µM and the Activity [3] was over 1000 µM.

With `S=c1oc(-c2ccc3c(c2)OCCO3)nn1CNc1cc(Cl)ccc1Cl` the IC50 [1] was 5.42 µM, the IC50 [2] was 35.1 µM and the Activity [3] was 899 µM.

For `O=[N+]([O-])c1ccccc1NCn1nc(-c2ccc3c(c2)OCCO3)oc1=S`, the Activity [4] was “Active”, the IC50 [1] was 10.9 µM and the IC50 [2] was 47.8 µM. For the same molecule, the Activity [3] was over 1000 µM and the inhibition (Liver) was “Active”.

Molecule `CCCCCCCCCCCCCCCCNCn1nc(-c2ccc3c(c2)OCCO3)oc1=S` has an IC50 [1] of 22.9 µM, an IC50 [2] of 108 µM and an Activity [3] of over 1000 µM.

`S=c1oc(-c2ccc3c(c2)OCCO3)nn1CNc1cccc(Br)c1` showed an IC50 [1] of 10.8 µM, an IC50 [2] of 51 µM and an Activity [3] of over 1000 µM.

In the case of `S=c1oc(-c2ccc3c(c2)OCCO3)nn1CNc1ccc(Cl)cc1`, the IC50 [1] is reported as 7.27 µM, the IC50 [2] is reported as 31.3 µM and the Activity [3] is reported as 584 µM.

In the case of `Fc1cc(NCn2nc(-c3ccc4c(c3)OCCO4)oc2=S)cc(F)c1F`, the Activity [4] is reported as “Active”, the IC50 [1] is reported as 2.92 µM and the IC50 [2] is reported as 19.6 µM. It also gave an Activity [3] of 240 µM and an IC50 (Liver) of 110 µM.

In the case of `Fc1ccc(NCn2nc(-c3ccc4c(c3)OCCO4)oc2=S)cc1`, the IC50 [1] is reported as 6.48 µM, the IC50 [2] is reported as 29.3 µM and the Activity [3] is reported as 300 µM.

`S=c1oc(-c2ccc3c(c2)OCCO3)nn1CNc1ccccc1Br` gave an IC50 [1] of 12.7 µM, an IC50 [2] of 36.1 µM and an Activity [3] of 440 µM.

Molecule `S=c1[nH]nc(-c2ccc3c(c2)OCCO3)o1` has an IC50 [1] of 10.6 µM, an IC50 [2] of 63.9 µM and an Activity [3] of 612 µM.

`S=c1oc(-c2ccc3c(c2)OCCO3)nn1CNc1ccccc1Cl` gave an IC50 [1] of 7.23 µM, an IC50 [2] of 30.5 µM and an Activity [3] of 532 µM.

Molecule `FC(F)(F)c1cccc(NCn2nc(-c3ccc4c(c3)OCCO4)oc2=S)c1` has an IC50 [1] of 7.62 µM, an IC50 [2] of 35.5 µM and an Activity [3] of over 1000 µM.

`S=c1oc(-c2ccc3c(c2)OCCO3)nn1CNc1ccc(Cl)cc1Cl` showed an IC50 [1] of 8.71 µM, an IC50 [2] of 43.5 µM and an Activity [3] of 593 µM.

In the case of `Fc1cccc(F)c1NCn1nc(-c2ccc3c(c2)OCCO3)oc1=S`, the Activity [4] is reported as “Active”, the IC50 [1] is reported as 3.32 µM and the IC50 [2] is reported as 21.8 µM. For the same molecule, the Activity [3] was 268 µM and the inhibition (Liver) was “Active”.

For `S=c1oc(-c2ccc3c(c2)OCCO3)nn1CNc1ccccc1`, the Activity [4] was “Active”, the IC50 [1] was 5.14 µM and the IC50 [2] was 32.6 µM. The Activity [3] was 735 µM and the inhibition (Liver) was “Active”.

For `O=[N+]([O-])c1cccc(NCn2nc(-c3ccc4c(c3)OCCO4)oc2=S)c1`, the Activity [4] was “Active”, the IC50 [1] was 8.87 µM and the IC50 [2] was 38.3 µM. The Activity [3] was over 1000 µM and the inhibition (Liver) was “Active”.

In the case of `COc1ccc(NCn2nc(-c3ccc4c(c3)OCCO4)oc2=S)cc1`, the IC50 [1] is reported as 5.83 µM, the IC50 [2] is reported as 31.8 µM and the Activity [3] is reported as 493 µM.

With `COC(=O)c1ccc2c(c1)OCCO2` the IC50 [1] was 13.8 µM, the IC50 [2] was 87.4 µM and the Activity [3] was over 1000 µM.

In the case of `FC(F)(F)c1ccccc1NCn1nc(-c2ccc3c(c2)OCCO3)oc1=S`, the IC50 [1] is reported as 9.22 µM, the IC50 [2] is reported as 68.3 µM and the Activity [3] is reported as over 1000 µM.

In the case of `S=c1oc(-c2ccc3c(c2)OCCO3)nn1CNc1ccc(Br)cc1Br`, the IC50 [1] is reported as 6.41 µM, the IC50 [2] is reported as 35.9 µM and the Activity [3] is reported as over 1000 µM.

With `Cc1ccccc1NCn1nc(-c2ccc3c(c2)OCCO3)oc1=S` the Activity [4] was “Active”, the IC50 [1] was 3.45 µM and the IC50 [2] was 36.3 µM. For the same molecule, the Activity [3] was 292 µM and the inhibition (Liver) was “Active”.

Molecule `O=[N+]([O-])c1ccc(NCn2nc(-c3ccc4c(c3)OCCO4)oc2=S)cc1` has an IC50 [1] of 9.95 µM, an IC50 [2] of 47.8 µM and an Activity [3] of over 1000 µM.

`COc1ccccc1NCn1nc(-c2ccc3c(c2)OCCO3)oc1=S` gave an IC50 [1] of 6.3 µM, an IC50 [2] of 28.6 µM and an Activity [3] of 335 µM.

In the case of `O=[N+]([O-])c1ccc(NCn2nc(-c3ccc4c(c3)OCCO4)oc2=S)c(Cl)c1`, the Activity [4] is reported as “Active”, the IC50 [1] is reported as 8.66 µM and the IC50 [2] is reported as 83.4 µM. The Activity [3] was over 1000 µM and the inhibition (Liver) was “Active”.

`Cc1c(C)c2c(c(C)c1O)CCC(C)(C(=O)O)O2` (stereo not given) [TROLOX] showed an IC50 [1] of 6.19 µM, an IC50 [2] of 30.2 µM and an Activity [3] of 294 µM. For the same molecule, the IC50 (Liver) was 183 µM.

In the case of `S=c1oc(-c2ccc3c(c2)OCCO3)nn1CNc1ccc(Cl)c(Cl)c1`, the IC50 [1] is reported as 6.84 µM, the IC50 [2] is reported as 36.2 µM and the Activity [3] is reported as 763 µM.

`CCOc1ccccc1NCn1nc(-c2ccc3c(c2)OCCO3)oc1=S` gave an IC50 [1] of 5.28 µM, an IC50 [2] of 22.4 µM and an Activity [3] of 422 µM.

`Fc1ccccc1NCn1nc(-c2ccc3c(c2)OCCO3)oc1=S` gave an IC50 [1] of 6.39 µM, an IC50 [2] of 37.3 µM and an Activity [3] of 522 µM.

Work on `S=c1oc(-c2ccc3c(c2)OCCO3)nn1CNc1cccc(Cl)c1` yielded an IC50 [1] of 6.22 µM, an IC50 [2] of 22.8 µM and an Activity [3] of 846 µM.

Work on `FC(F)(F)c1cc(NCn2nc(-c3ccc4c(c3)OCCO4)oc2=S)cc(C(F)(F)F)c1` yielded an IC50 [1] of 9.32 µM, an IC50 [2] of 89.3 µM and an Activity [3] of over 1000 µM.

From ChEMBL document CHEMBL2434867, “Synthesis and antioxidant activity of novel Mannich base of 1,3,4-oxadiazole derivatives possessing 1,4-benzodioxan” (Bioorg Med Chem, 2013)
